Assay results as given in ChEMBL document CHEMBL3124882, “Semi-synthesis of acylated triterpenes from olive-oil industry wastes for the development of anticancer and anti-HIV agents” (Eur J Med Chem, 2014).
Blank lines part the entries; values can stand above or below the compound they belong to. The source made the active and inactive calls. The rule behind the calls is not given here.

What was measured:
B16-F10 [1] = assay: Induction of apoptosis in mouse B16F10 cells assessed as late apoptotic cells at 2 X IC50 after 72 hrs by annexin V-FITC/propidium iodide staining-based FACS analysis (reference value: 9.8 +/- 2.2%); type: functional
Protease = Protease (Human immunodeficiency virus 1, UniProt Q9YQ12); assay: Inhibition of HIV1 recombinant protease expressed in Escherichia coli using Abz-Ala-Arg-Val-Nle-Tyr(NO2)-Glu-Ala-Nle-NH2 as substrate by FRET assay
Chain of Protease (Q9YQ12 whole entry): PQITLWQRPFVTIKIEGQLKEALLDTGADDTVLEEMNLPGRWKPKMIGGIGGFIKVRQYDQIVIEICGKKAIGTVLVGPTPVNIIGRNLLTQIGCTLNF

B16-F10 [2] = assay: Induction of apoptosis in mouse B16F10 cells assessed as necrotic cells at 2 X IC50 after 72 hrs by annexin V-FITC/propidium iodide staining-based FACS analysis (reference value: 4.0 +/- 0.6%); type: functional
B16-F10 [3] = assay: Induction of apoptosis in mouse B16F10 cells assessed as late apoptotic cells at IC50 after 72 hrs by annexin V-FITC/propidium iodide staining-based FACS analysis (reference value: 9.8 +/- 2.2%); type: functional
B16-F10 [4] = assay: Induction of apoptosis in mouse B16F10 cells assessed as early apoptotic cells at 2 X IC50 after 72 hrs by annexin V-FITC/propidium iodide staining-based FACS analysis (reference value: 3.9 +/- 0.4%); type: functional
B16-F10 [5] = assay: Cytotoxicity against mouse B16F10 cells after 72 hrs by MTT assay; type: functional, cell-based; details: B16-F10, 72 h
Procedure, shortened: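 B16F10 cells (DMEM, 2 mM glutamine, 10% heat-inactivated FCS, penicillin/streptomycin; subconfluent) seeded at 11·10^3 per well and exposed to 0–80 µg/mL for 72 h. Compounds were diluted from a 10 mg/mL stock in 50% DMSO/PBS. MTT 0.5 mg/mL for 2 h, formazan dissolved in DMSO, absorbance at 550 nm. Viability is relative to untreated controls; IC50 from four assays of six replicates, mean ± S.E.M.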

B16-F10 [6] = assay: Induction of apoptosis in mouse B16F10 cells assessed as total apoptotic cells at IC50 after 72 hrs by annexin V-FITC/propidium iodide staining-based FACS analysis (reference value: 13.7 +/- 2.7%); type: functional
B16-F10 [7] = assay: Induction of apoptosis in mouse B16F10 cells assessed as necrotic cells at IC50 after 72 hrs by annexin V-FITC/propidium iodide staining-based FACS analysis (reference value: 4.0 +/- 0.6%); type: functional
B16-F10 [8] = assay: Induction of ROS generation in mouse B16F10 cells at IC50 to 2 X IC50 after 72 hrs by rhodamine123/propidium iodide staining-based FACS analysis; type: functional, cell-based
Procedure, shortened: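 B16F10 cells, 11·10^4 per well, treated 72 h at IC50 or 2×IC50, then given fresh medium with dihydrorhodamine 123 at a final 5 µg/mL for 30 min. Cells washed, resuspended in PBS and read by flow cytometry for Rh123 and PI fluorescence (excitation 500 nm, emission 536 nm). Rh123+ cells scored ROS-positive regardless of PI. Three experiments in duplicate, mean ± S.E.M.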

B16-F10 [9] = assay: Induction of apoptosis in mouse B16F10 cells assessed as total apoptotic cells at 2 X IC50 after 72 hrs by annexin V-FITC/propidium iodide staining-based FACS analysis (reference value: 13.7 +/- 2.7%); type: functional
B16-F10 [10] = assay: Induction of apoptosis in mouse B16F10 cells assessed as normal cells at IC50 after 72 hrs by annexin V-FITC/propidium iodide staining-based FACS analysis (reference value: 77.9 +/- 1.5%); type: functional
B16-F10 [11] = assay: Induction of apoptosis in mouse B16F10 cells assessed as early apoptotic cells at IC50 after 72 hrs by annexin V-FITC/propidium iodide staining-based FACS analysis (reference value: 3.9 +/- 0.4%); type: functional
B16-F10 [12] = assay: Induction of apoptosis in mouse B16F10 cells assessed as normal cells at 2 X IC50 after 72 hrs by annexin V-FITC/propidium iodide staining-based FACS analysis (reference value: 77.9 +/- 1.5%); type: functional

- IC50 (Protease): 0.8 µM
SMILES: CC1(C)CC[C@]2(C(=O)OCc3ccccc3)CC[C@]3(C)C(=CC[C@@H]4[C@@]5(C)C[C@@H](OC(=O)c6ccccc6C(=O)O)[C@H](O)C(C)(C)[C@@H]5CC[C@]43C)[C@@H]2C1
- Activity (B16-F10 [1]): 46.2%
- Activity (B16-F10 [2]): 7.5%
- Activity (B16-F10 [3]): 22.5%
- Activity (B16-F10 [4]): 43.6%
- IC50 (B16-F10 [5]): 73.2 µM
- Activity (B16-F10 [6]): 64.7%
- Activity (B16-F10 [7]): 2.5%
- Activity (B16-F10 [8]): inactive
- Activity (B16-F10 [9]): 89.7%
- Activity (B16-F10 [10]): 32.8%
- Activity (B16-F10 [11]): 42.2%
- Activity (B16-F10 [12]): 2.9%

- IC50 (Protease): 124 µM
SMILES: CCCCCC(=O)O[C@@H]1C[C@]2(C)[C@H]3CC=C4[C@@H]5CC(C)(C)CC[C@]5(C(=O)O)CC[C@@]4(C)[C@]3(C)CC[C@H]2C(C)(C)[C@H]1O
- Activity (B16-F10 [1]): 17.5%
- Activity (B16-F10 [2]): 1.1%
- Activity (B16-F10 [3]): 19%
- Activity (B16-F10 [4]): 62.7%
- IC50 (B16-F10 [5]): 34.6 µM
- Activity (B16-F10 [6]): 61.4%
- Activity (B16-F10 [7]): 3.9%
- Activity (B16-F10 [8]): Active
- Activity (B16-F10 [9]): 80.2%
- Activity (B16-F10 [10]): 34.8%
- Activity (B16-F10 [11]): 42.4%
- Activity (B16-F10 [12]): 18.9%

Continued, compound first:

SMILES: CC(=O)O[C@H]1CC[C@]2(C)[C@H]3CC=C4[C@@H]5CC(C)(C)CC[C@]5(C(=O)O)CC[C@@]4(C)[C@]3(C)CC[C@H]2C1(C)C [ACETYL OLEANOLIC ACID]
- Activity (B16-F10 [1]): 33.4%
- IC50 (Protease): 3.4 µM
- Activity (B16-F10 [2]): 5.7%
- Activity (B16-F10 [3]): 40.3%
- Activity (B16-F10 [4]): 14.6%
- IC50 (B16-F10 [5]): 64.7 µM
- Activity (B16-F10 [6]): 54.7%
- Activity (B16-F10 [7]): 5.8%
- Activity (B16-F10 [8]): Active
- Activity (B16-F10 [9]): 48%
- Activity (B16-F10 [10]): 39.5%
- Activity (B16-F10 [11]): 14.4%
- Activity (B16-F10 [12]): 46.3%

SMILES: CC(C)(CC(=O)O)CC(=O)O[C@@H]1C[C@]2(C)[C@H]3CC=C4[C@@H]5CC(C)(C)CC[C@]5(C(=O)OCc5ccccc5)CC[C@@]4(C)[C@]3(C)CC[C@H]2C(C)(C)[C@H]1O
- Activity (B16-F10 [1]): 65.3%
- Activity (B16-F10 [2]): 5.6%
- Activity (B16-F10 [3]): 46.3%
- Activity (B16-F10 [4]): 26.9%
- IC50 (B16-F10 [5]): 28.3 µM
- Activity (B16-F10 [6]): 62.8%
- Activity (B16-F10 [7]): 1.8%
- Activity (B16-F10 [8]): Active
- Activity (B16-F10 [9]): 92.2%
- Activity (B16-F10 [10]): 35.4%
- Activity (B16-F10 [11]): 16.5%
- Activity (B16-F10 [12]): 2.2%

SMILES: CC(=O)O[C@@H]1C[C@]2(C)[C@H]3CC=C4[C@@H]5CC(C)(C)CC[C@]5(C(=O)O)CC[C@@]4(C)[C@]3(C)CC[C@H]2C(C)(C)[C@H]1OC(C)=O
- Activity (B16-F10 [1]): 59.3%
- Activity (B16-F10 [2]): 1.5%
- Activity (B16-F10 [3]): 52.9%
- Activity (B16-F10 [4]): 29.6%
- IC50 (B16-F10 [5]): 44.1 µM
- Activity (B16-F10 [6]): 61.6%
- Activity (B16-F10 [7]): 7.1%
- Activity (B16-F10 [8]): Active
- Activity (B16-F10 [9]): 88.9%
- Activity (B16-F10 [10]): 31.4%
- Activity (B16-F10 [11]): 8.7%
- Activity (B16-F10 [12]): 9.7%
